Reference: ChEMBL document CHEMBL1255469, “In vitro activity of a new isothiazoloquinolone, ACH-702, against Mycobacterium tuberculosis and other mycobacteria” (2010)
Converted amounts (≈) assume the structure as drawn.

What was measured:
Format in all cases: functional
Mycobacteroides chelonae = test: Antimicrobial activity against Mycobacterium chelonae clinical isolates after 7 days by broth microdilution assay; conditions: 168 h
[1] = test system: Mycobacterium avium complex sp.; test: Antimicrobial activity against Mycobacterium avium complex clinical isolates after 7 days by broth microdilution assay; conditions: 168 h
Summary of the method: (§1)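 Slowly growing mycobacteria were identified by phenotype and hsp65 PCR-RFLP. MIC by CLSI broth microdilution in cation-adjusted Mueller-Hinton broth with OADC supplement at a final 10%. Final drug range 0.06 to 16 μg/ml. Read after 7 days at 35°C. S. aureus ATCC 29213 was run as a quality control with each plate lot.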

[2] = test system: Mycobacterium tuberculosis; test: Antimicrobial activity against isoniazid and rifampin-susceptible Mycobacterium tuberculosis clinical isolates after 7 days by broth microdilution assay; conditions: 168 h
Summary of the method: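 Alamar Blue broth microdilution in 7H9GC broth (Middlebrook 7H9 base, glycerol, Casitone, 10% OADC). Drug stock 1 mg/ml in 100% DMSO, diluted in broth to a final 0.03 to 8 μg/ml. M. tuberculosis H37Rv served as the susceptible-strain control. Isoniazid and rifampin resistance was assigned beforehand by the proportion method.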

Mycobacterium gordonae = test: Antimicrobial activity against Mycobacterium gordonae after 7 days by broth microdilution assay; conditions: 168 h; summary of the method: as §1
Mycobacterium kansasii = test: Antimicrobial activity against Mycobacterium kansasii after 7 days by broth microdilution assay; conditions: 168 h; summary of the method: as §1
[3] = test system: Mycobacteroides abscessus; test: Antimicrobial activity against Mycobacterium abscessus clinical isolates after 7 days by broth microdilution assay; conditions: 168 h
Staphylococcus aureus = test: Antimicrobial activity against Staphylococcus aureus ATCC 29213 after 72 hrs by broth microdilution assay; conditions: ATCC 29213, 72 h
[4] = test system: Mycolicibacterium fortuitum; test: Antimicrobial activity against Mycobacterium fortuitum clinical isolates after 7 days by broth microdilution assay; conditions: 168 h

Structure (SMILES): COc1c(N2CC[C@@H](C(C)(C)N)C2)c(F)cc2c(=O)c3c(=O)[nH]sc3n(C3CC3)c12
- MIC (Mycobacteroides chelonae): 8 µg/mL (≈ 18.5 µM)
- MIC50 [1]: 0.25 µg/mL (≈ 0.578 µM)
- MIC90 [1]: 4 µg/mL (≈ 9.25 µM)
- MIC50 [2]: 0.0625 µg/mL (≈ 0.145 µM)
- MIC90 [2]: 0.125 µg/mL (≈ 0.289 µM)
- MIC (Mycobacterium gordonae): 0.12 µg/mL (≈ 0.277 µM)
- MIC (Mycobacterium kansasii): 0.12 µg/mL (≈ 0.277 µM)
- MIC [3]: 16 µg/mL (≈ 37 µM)
- MIC (Staphylococcus aureus): ≤ 0.06 µg/mL
- MIC50 [4]: ≤ 0.0625 µg/mL
- MIC90 [4]: ≤ 0.0625 µg/mL
